{"data": "Published values of several laboratories", "observed": "cell growth or viability", "note": "Protocols differ between the studies behind these lines."}
{"Compound": "O=C(CCCCCCC(=O)Nc1ccccc1)NO", "cell line": "HBL1", "test": "ATP luminescence", "setting": "1 µM, 5 days", "quantity": "viability", "result": "10.7%"}
{"Compound": "CN(C)CCNC(=O)c1ccc(-c2nc3ccc4[nH]ncc4c3c3c2CC(C)(C)CC3)cc1", "cell line": "MV4-11", "test": "resazurin", "setting": "72 h", "quantity": "GI50", "result": "80 nM"}
{"Compound": "C[C@H](Nc1ccc2c(c1)OCCn1cc(N3C(=O)OC[C@H]3C(F)F)nc1-2)C(N)=O", "cell line": "IM95", "test": "ATP luminescence", "setting": "5 days", "quantity": "EC50", "result": "388 nM"}
{"Compound": "CN(C)CCNC(=O)c1ccc(-c2nc3ccc4[nH]ncc4c3c3c2CCCC3)s1", "cell line": "MV4-11", "test": "resazurin", "setting": "72 h", "quantity": "GI50", "result": "157 nM"}
{"Compound": "CCN(Cc1c(F)cccc1F)c1ccc(CO)c(Cl)c1", "cell line": "RBE", "test": "ATP luminescence", "setting": "46 µM, 72 h", "quantity": "inhibition", "result": "57%"}
{"Compound": "CN(C)CCNC(=O)c1ccc(-c2nc3ccc4[nH]ncc4c3c3c2CCC3)cc1", "cell line": "MV4-11", "test": "resazurin", "setting": "72 h", "quantity": "GI50", "result": "100 nM"}
{"Compound": "O=C(CCCCCCSc1ccc2ccccc2c1)NO", "cell line": "HBL1", "test": "ATP luminescence", "setting": "1 µM, 5 days", "quantity": "viability", "result": "98.6%"}
{"Compound": "C[C@H](N)C(=O)Nc1ccccc1/N=c1\\cc(-c2ccc3c(c2)OCCO3)oc2c([N+](=O)[O-])cccc12", "cell line": "MDA-MB-468", "test": "CCK-8", "setting": "1 µM", "quantity": "inhibition", "result": "1.9%"}
{"Compound": "CC1c2ccccc2CCN1c1ccc(CO)c(Cl)c1 (stereo not shown)", "cell line": "RBE", "test": "ATP luminescence", "setting": "46 µM, 72 h", "quantity": "inhibition", "result": "91%"}
{"Compound": "CCc1nc(C(N)=O)c(Nc2ccc(N3CCC(N4CCN(C)CC4)CC3)c(OC)c2)nc1NC1CCOCC1", "cell line": "MV4-11", "test": "resazurin", "setting": "72 h", "quantity": "GI50", "result": "26 nM"}
{"Compound": "CC(=O)OC[C@H]1O[C@@H](n2cnc(N)nc2=O)[C@H](OC(C)=O)[C@@H]1OC(C)=O", "cell line": "HBL1", "test": "ATP luminescence", "setting": "0.1 µM, 5 days", "quantity": "viability", "result": "105%"}
{"Compound": "OCc1ccc(-c2nn(Cc3ccccc3)c3ccncc23)o1", "cell line": "RBE", "test": "ATP luminescence", "setting": "46 µM, 72 h", "quantity": "inhibition", "result": "47%"}
{"Compound": "COCCC(=O)Nc1ccccc1/N=c1\\cc(-c2ccc3c(c2)OCO3)oc2ccccc12", "cell line": "MDA-MB-468", "test": "CCK-8", "setting": "1 µM", "quantity": "inhibition", "result": "2.51%"}
{"Compound": "O=C(Nc1cccc(Br)c1)c1cccc(S(=O)(=O)N2CCCCCC2)c1", "cell line": "HBL1", "test": "ATP luminescence", "setting": "0.1 µM, 5 days", "quantity": "viability", "result": "134%"}
{"Compound": "Cc1n[nH]c2ccc3nc(-c4ccc(C(=O)N(C)CCN(C)C)cc4)c4c(c3c12)CCC(F)(F)C4", "cell line": "MV4-11", "test": "resazurin", "setting": "72 h", "quantity": "GI50", "result": "814 nM"}
{"Compound": "COc1ccc2/c(=N/c3ccccc3NC(=O)CN)cc(-c3ccc4c(c3)OCCO4)oc2c1", "cell line": "MDA-MB-468", "test": "CCK-8", "setting": "1 µM", "quantity": "inhibition", "result": "15.2%"}
{"Compound": "COC(=O)CNC(=O)C(=O)OC", "cell line": "HBL1", "test": "ATP luminescence", "setting": "1 µM, 5 days", "quantity": "viability", "result": "93.3%"}
{"Compound": "CNCCC(=O)Nc1ccccc1/N=c1\\cc(-c2ccc3nc(N)oc3c2)oc2ccccc12", "cell line": "MDA-MB-468", "test": "CCK-8", "setting": "1 µM", "quantity": "inhibition", "result": "40.6%"}
{"Compound": "CN(C)CC1(NC(=O)c2ccc(-c3nc4ccc5[nH]ncc5c4c4c3CCCC4)cc2)CC1", "cell line": "MV4-11", "test": "resazurin", "setting": "72 h", "quantity": "GI50", "result": "536 nM"}
{"Compound": "O=C(Nc1ccc(Cl)cc1)C1CCCN(C(=O)c2cc(C(F)(F)F)cc(C(F)(F)F)c2)C1 (racemic)", "cell line": "HBL1", "test": "ATP luminescence", "setting": "1 µM, 5 days", "quantity": "viability", "result": "92.8%"}
{"Compound": "COc1ccc2/c(=N/c3ccccc3NC(=O)[C@@H](N)C(C)(C)C)cc(-c3ccc4c(c3)OCO4)oc2c1", "cell line": "MDA-MB-468", "test": "CCK-8", "setting": "1 µM", "quantity": "inhibition", "result": "2.98%"}
{"Compound": "O=C(Nc1nccs1)c1ccc(-c2nc3ccc4[nH]ncc4c3c3c2CCCC3)cc1", "cell line": "MV4-11", "test": "resazurin", "setting": "72 h", "quantity": "GI50", "result": "743 nM"}
{"Compound": "CCN(Cc1ccccc1)c1ccc(CO)c(Cl)c1", "cell line": "RBE", "test": "ATP luminescence", "setting": "46 µM, 72 h", "quantity": "inhibition", "result": "57%"}
{"Compound": "CCN(CC)CCNC(=O)c1ccc(-c2nc3ccc4[nH]ncc4c3c3c2CCCC3)cc1", "cell line": "MV4-11", "test": "resazurin", "setting": "72 h", "quantity": "GI50", "result": "440 nM"}
{"Compound": "O=C(NO)c1ccc(CC(=O)N(CCO)c2ccccc2)cc1", "cell line": "HBL1", "test": "ATP luminescence", "setting": "0.1 µM, 5 days", "quantity": "viability", "result": "103%"}
{"Compound": "OCc1ccc(-c2nn(Cc3cccc(F)c3)c3ccccc23)o1", "cell line": "RBE", "test": "ATP luminescence", "setting": "46 µM, 72 h", "quantity": "inhibition", "result": "60%"}
{"Compound": "O=C(/C=C/c1cccc(C(=O)NO)c1)NO", "cell line": "HBL1", "test": "ATP luminescence", "setting": "1 µM, 5 days", "quantity": "viability", "result": "37.7%"}
{"Compound": "OCc1ccc(-c2nn(Cc3ccccc3)c3ncccc23)o1", "cell line": "RBE", "test": "ATP luminescence", "setting": "46 µM, 72 h", "quantity": "inhibition", "result": "51%"}
{"Compound": "NCCCC(=O)Nc1ccccc1/N=c1\\cc(-c2ccc3c(c2)OCO3)oc2ccccc12", "cell line": "MDA-MB-468", "test": "CCK-8", "setting": "1 µM", "quantity": "inhibition", "result": "8.13%"}
{"Compound": "C=C(NC(=O)C(=C)NC(=O)c1csc(C2=N[C@@H]3c4csc(n4)[C@H]4NC(=O)c5csc(n5)[C@H]([C@](C)(O)[C@@H](C)O)NC(=O)[C@H]5CSC(=N5)/C(=C/C)NC(=O)[C@H]([C@@H](C)O)NC(=O)c5csc(n5)[C@]3(CC2)NC(=O)[C@H](C)NC(=O)C(=C)NC(=O)[C@H](C)NC(=O)[C@H]([C@@H](C)CC)N[C@@H]2C=Cc3c([C@H](C)O)cc(nc3[C@H]2O)C(=O)O[C@@H]4C)n1)C(N)=O", "cell line": "C4-2", "quantity": "EC50", "result": "7300 nM"}
{"Compound": "OCc1ccc(-c2nn(Cc3cncnc3)c3ccccc23)o1", "cell line": "RBE", "test": "ATP luminescence", "setting": "46 µM, 72 h", "quantity": "inhibition", "result": "71%"}
{"Compound": "NCC(=O)Nc1ccccc1/N=c1\\cc(-c2ccc3c(c2)OCO3)oc2c(N)cccc12", "cell line": "MDA-MB-468", "test": "CCK-8", "setting": "1 µM", "quantity": "inhibition", "result": "-4.61%"}
{"Compound": "COCCN(Cc1ccc(F)cc1)c1ccc(CO)c(Cl)c1", "cell line": "RBE", "test": "ATP luminescence", "setting": "46 µM, 72 h", "quantity": "inhibition", "result": "75%"}
{"Compound": "Oc1cccc(-c2nc(N3CCOCC3)c3oc4ncccc4c3n2)c1", "cell line": "MDA-MB-468", "test": "CCK-8", "setting": "1 µM", "quantity": "inhibition", "result": "2.69%"}
